This is one part of a sample in which hits are shown more often than they occur.
V-ATPase pHluor: regulators of yeast V-ATPase proton pumping, primary screen, pHLuorin cytosolic pH fluorescence. S. cerevisiae. response, % at 10 µM. hit rate 0.37% among 350,000. AID 504577, 2011; in the data active means response mostly above about 7.3%, no sharp cut-off; inactive means mostly below about 5.4%; further: actives read high
TbMetRS inhib: T. brucei MetRS inhibitors, primary screen, biochemical, luminescence | methionyl-tRNA synthetase (Trypanosoma brucei brucei) | purified T. brucei MetRS, ATP depletion, Kinase-Glo luminescence | inhibition, % at 11.9 µM | hit rate 0.4% among 360,000;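 active means inhibition above a per-plate cutoff of the control wells' mean inhibition plus 3 SD, cut at about 5.5% in these data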;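 further: 0% = DMSO wells median and 100% = median of wells with control inhibitor compound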
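Dosing: 11.9 µM compound single dose, 0.9% DMSO; Assay system: purified T. brucei MetRS enzyme; Measured by: Kinase-Glo luciferase luminescence reporting remaining unconsumed ATP; Schedule: 15 min plus 2 h at 25 °C.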
XBP1 UPR activ: activators of adaptive XBP1 UPR arm, primary screen, cell-based, CHO-XBP1 luciferase reporter, luminescence, uHTS; IRE1-XBP1 UPR activation; percent of tunicamycin response, DMSO as zero; activation, % at 20 µM; hit rate 0.33% among 330,000;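 active means versus positive control, 20 µM dose yields 30% or more activation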;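 further: 100% = tunicamycin at 10 µg/mL and 0% = DMSO only wells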
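Test system: CHO-XBP1 luciferase reporter cells | Buffer or medium: Serum-containing F12 medium, 10% FBS | Schedule: 6 h compound exposure at 37 °C, 5% CO2 | Detection: Steady-Glo luciferase glow luminescence, 10 min after reagent addition | Read-out basis: Activation, % of tunicamycin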
CHOP UPR activ: activators of apoptotic CHOP UPR arm, primary screen, cell-based, CHO-CHOP luciferase reporter, luminescence, uHTS; activation, % at 10 µM; UPR activation; percent of tunicamycin response over DMSO baseline; hit rate 0.34% among 330,000;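 active means at 10 µM dose, activation of 40% or more, normalized to positive control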;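 further: 100% = tunicamycin at 10 µg/mL and 0% = DMSO alone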
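System: CHO-CHOP luciferase reporter cell line; amount: 500 cells/well; buffer or medium: F12 medium containing 10% fetal bovine serum; incubation: 6 h compound exposure at 37 °C after overnight seeding; measured by: luciferase luminescence after 10 min with Steady-Glo reagent; evaluation: % reporter activation, DMSO baseline versus tunicamycin full activation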
CHOP inh: inhibitors of CHOP promoter induction, primary screen, cell-based, unfolded protein response, luciferase reporter. inhibition, % at 10 µM. hit rate 3.8% among 220,000. CHO-K1 CHOP-promoter luciferase, tunicamycin-induced, 15-18 h;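 active means compounds that reduced the stress-induced luciferase reporter signal by more than about 70% of percent inhibition, limit read from the data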;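 further: 0% = tunicamycin plus vehicle and 100% = wells without tunicamycin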
Active calls of the source: *; · = no result given.

SMILES	V-ATPase pHluor	TbMetRS inhib	XBP1 UPR activ	CHOP UPR activ	CHOP inh
CN1C(=O)C2(OCC(COc3ccc(Cl)cc3)O2)c2ccccc21 (stereo not drawn)	0	0	2	1	81*
COc1ccc(NC(=O)c2cccs2)cc1	21*	0	2	3	-12
CCOc1ccc(Nc2nnc(SCc3nc4ccccc4c(=O)[nH]3)s2)cc1	-3	0	3	1	96*
COc1ccc(C(CNC(=O)COc2ccc(Cl)c(C)c2)N2CCCCC2)cc1 (stereo not drawn)	1	0	-3	2	·
Cc1cc(C)nc(Nc2nc(C(N)Cc3ccccc3)cs2)n1 (stereo not drawn)	·	0	·	·	·
CCCOc1ccc(-c2c(=O)n(OCc3ccc([N+](=O)[O-])cc3)c3ccccc3[n+]2[O-])cc1	1	-2	10	1	30
Cc1ccc(-c2ccc(=O)n(CC(=O)NCCN(CC(C)C)CC(C)C)n2)cc1	4	-1	-6	0	·
CCN(CC)c1ccc(NC(=O)c2cccnc2)c(C)c1	4	-1	7	1	-6
O=C(N/N=C/c1cc(Br)ccc1O)C(=O)Nc1ccccc1OC(F)(F)C(F)F	-1	-1	·	·	77*
CN(Cc1ccc(F)cc1)S(=O)(=O)c1nnc(NC(=O)c2ccccc2)s1	0	-1	1	1	·
Nc1nc(CN2CCN(c3cccc(Cl)c3)CC2)nc(N2CCCc3ccccc32)n1	5	0	-1	0	88*
Cc1cnc(NC(=O)CN2CCN(c3ccccn3)CC2)s1	0	-1	-3	-2	74*
Cc1ccc(-c2nnc(Nc3ccccc3)o2)cc1	-2	0	-8	-6	84*
O=C1Nc2ccccc2C12OCC(COc1ccc(Cl)cc1)O2 (stereo not drawn)	-2	1	-2	0	80*
CSc1nsc(SCC(=O)Nc2cccc(NC(C)=O)c2)n1	3	0	5	2	·
Cc1cccc(-c2nnc3sc(-c4ccccc4)nn23)c1	4	-1	4	5	77*
Cc1sc2ncnc(NCC3COc4ccccc4O3)c2c1C (stereo not drawn)	-1	-1	·	·	76*
O=S(=O)(NCCSc1ccccc1)c1ccc(F)cc1	1	-1	-3	-2	91*
CN(Cc1ccccc1)C(=O)c1nc2ccccn2c1CN1CCC(N2CCOCC2)CC1	-4	0	-2	-1	-7
O=C(CSc1nnc(NC(=O)C2CCC2)s1)Nc1ccccc1F	0	0	-3	-2	·
CCOC(=O)N1CCN(C(=O)COC(=O)C2CCN(S(=O)(=O)c3c(Cl)cccc3Cl)CC2)CC1	-2	-1	-5	1	·
CCc1nc2c(OCCOc3ccc(F)cc3)cccn2c1N(C)C(=O)c1ccc(OC)cc1	·	0	·	·	·
Cc1ccc(C)c(N(CC(=O)NC2CCCC2)C(=O)CCC(=O)Nc2nccs2)c1	4	0	-4	-2	·
O=c1[nH]nc(Sc2ccccc2)c(=S)[nH]1	1	0	·	·	·
CCCCCOc1ccc(Br)cc1CSC(=N)N	-2	2	·	·	84*
SMILES	V-ATPase pHluor	TbMetRS inhib	XBP1 UPR activ	CHOP UPR activ	CHOP inh
Cc1ccc(S(=O)(=O)N2[C@H](CC(=O)c3cccc4ccccc34)OC[C@@H]2C)cc1	·	-1	·	·	·
O=C(Nc1cccc(Cl)c1)Nc1cc(S(=O)(=O)N2CCCCC2)ccc1Cl	-3	0	16	15	87*
O=C1/C(=N\S(=O)(=O)c2cccs2)C([n+]2ccc(CCCc3ccccc3)cc2)=C([O-])c2ccccc21	0	3	-8	17	95*
Cc1c2cnn(CC(=O)Nc3c(F)c(F)cc(F)c3F)c(=O)c2c(C)n1Cc1ccc(F)cc1	·	·	-5	1	79*
CC1CCCN(C(=O)c2ccc(S(=O)(=O)N3CCC(c4nc5ccccc5s4)CC3)cc2)C1 (stereo not drawn)	-4	-1	-4	1	·
CCOc1cc(S(=O)(=O)NC2CCCC2)ccc1Cl	0	0	0	-3	42
N/C(=N\OCc1ccc([N+](=O)[O-])cc1)c1ccccn1	-1	·	-10	-9	83*
Cc1ccc(N(CC(=O)Nc2cccc(Cl)c2C)S(C)(=O)=O)cc1	2	0	-1	2	·
CO/N=C(\Cn1ncc(NC2CCCCC2)c(Br)c1=O)c1ccc(Cl)cc1	-3	-1	-4	3	84*
CC1=NN(c2ccc(C)cc2)C(=O)/C1=C\C=C\c1ccccc1	1	-1	-1	0	3
COC(=O)CC/C(C)=N\Nc1ccc([N+](=O)[O-])cc1[N+](=O)[O-]	0	-1	1	5	75*
Cc1occc1C(=O)Nc1nnc(-c2cccs2)s1	-1	0	5	7	81*
Cc1nc(NC(=O)c2ccc(F)cc2)sc1C(=O)Nc1ccc2c(c1)CCC2	-2	-1	-2	4	82*
CN(CC(=O)Nc1ccc(Cl)c(C(F)(F)F)c1)C(=O)Cn1cc([N+](=O)[O-])ccc1=O	-4	1	-2	-2	·
Cc1cc(/C=N/n2c(COc3ccccc3C)nc3ccccc3c2=O)c(O)c([N+](=O)[O-])c1	0	0	4	1	53
CCc1ccc(-c2cc(C(=O)N/N=C/c3c[nH]c4ccccc34)[nH]n2)cc1	-2	-1	1	1	89*
CC(Sc1nnc(N)s1)C(=O)NC1CCCCC1C (stereo not drawn)	-2	-1	-2	1	·
COc1ccc(OC)c(NC(=O)Nc2nnc(N3CCCCC3C)s2)c1 (stereo not drawn)	-2	-1	-1	-3	42
CCOC(=O)CSc1nc2c([nH]c3ccccc32)c(=O)n1C	1	-1	2	-1	76*
CC(C)NC(=O)C1(C)CSCC(=O)N1CCCN1CCOCC1 (stereo not drawn)	·	-1	·	·	·
Nc1ccc(C(=O)OC2CCOC2=O)cc1[N+](=O)[O-] (stereo not drawn)	3	0	-4	-1	-27
CCCNC(=O)C1(C)CCCN(C(=O)c2ccc(OC(F)F)cc2)C1 (stereo not drawn)	·	0	·	·	·
CCCCOc1ccc(-c2nnn(CC(=O)NCCc3c[nH]c4ccccc34)n2)cc1	1	-1	-1	-2	79*
O=C(CSc1nc2nn(-c3ccccc3)c(=O)c-2c2n1CCCCC2)Nc1ccc(OC(F)F)cc1	4	0	-4	2	·
COc1ccc(CC(=O)Nc2nn(C)c3nc4c(C)cccc4cc23)cc1	-16	-1	3	2	81*
Cc1ccc(C(=O)N/C(=C\c2ccccc2)C(=O)NCCCn2ccnc2)cc1	-2	0	-3	0	-9
